Compound activity: PubChem BioAssay, several laboratories
PABP1 MLLE inh: inhibitors of PABP1 MLLE–PAM2 peptide binding, primary screen, biochemical, fluorescence polarization, FITC-PAM2, GST-MLLE | Polyadenylate-binding protein 1 (Homo sapiens), P11940 | inhibition, % at 20 µM | hit rate 0.36% among 360,000 | AID 588489, 2011; in the data active = inhibition above about 35%, passing the limit was not always enough
eIF4H FP inh: human eIF4H binding inhibitors, primary screen, translation initiation inhibitor project, biochemical, uHTS, fluorescence polarization. eIF4H fluorescence polarization binding assay. Eukaryotic translation initiation factor 4H (Homo sapiens), Q15056. inhibition, % at 35 µM. AID 2012, 2009. hit rate 0.94% among 290,000;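 also: calls also rest on retests at 20 µM and on dose response follow-up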
NS3 helicase inh: inhibitors of HCV NS3 helicase, primary screen, biochemical, Cy5 molecular beacon fluorescence | NS3 helicase DNA unwinding | AID 1800, 2009 | hit rate 0.56% among 290,000 | inhibition, % at 10.9 µM;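 active = inhibition above the mean of all tested compounds plus 3 SD, set per campaign, cut at about 35% in these data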
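Assay system: hepatitis C virus NS3 helicase domain fragment enzyme. Also added: annealed dual-labelled DNA beacon duplex, ATP-started. Timing: 1 h reaction at 25 °C, ATP-initiated. Technique: Cy5 fluorescence at 0 and 60 min, beacon hairpin quenching. Evaluation: % inhibition of unwinding. Replication: one well per compound.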
core dimer inh: inhibitors of HCV core protein dimerization, primary screen, biochemical, TR-FRET, high-throughput; inhibition, % at 5 µM; hit rate 0.33% among 300,000; AID 1899, 2009; TR-FRET GST/Flag-core106 dimerization, 1536-well;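 active = inhibition above the mean of all tested compounds plus 3 SD, set per screening campaign, cut at about 45% in these data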
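System: GST-tagged and Flag-tagged HCV core protein residues 1-106 / Input: core106 proteins, GST 13.5 nM and Flag 17 nM / Buffer or medium: KF-containing HEPES buffer, pH 7.45, DTT, CHAPS, BSA / Probe or stimulus: Eu-anti-GST and XL665-anti-Flag labelled anti-tag antibodies / Schedule: 4 h, 22.5 °C incubation / Technique: TR-FRET 671 and 617 nm emission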
PABP FP inh: PABP poly(A) RNA binding inhibitors, primary screen, biochemical, fluorescence polarization, uHTS. Polyadenylate-binding protein 1 (Homo sapiens), P11940. inhibition, % at 35 µM. hit rate 1% among 290,000;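 also: calls also rest on retests at 20 µM and on dose response follow-up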
DNA FID counter: compounds displacing fluorescent DNA intercalator, primary screen, artefact control for HCV NS3 helicase inhibitor project, biochemical, FID fluorescence | DNA fluorescent intercalator displacement | inhibition, % at 7.9 µM | hit rate 0.17% among 290,000; in the data active = inhibition above about 37%;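 also: higher means more ethidium bromide displaced from hairpin DNA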
Each line names hits and unclear results; the compound was inactive in the other large screens. Shown are actives, neighbours in structure and some others; about 2% of the full set was active somewhere. Unless noted, no rule for the calls is given here.

Oc1ccc2ccccc2c1C=Nc1ccc(Cl)cn1	eIF4H FP inh 85.0, PABP FP inh active
C=C(C)C(=O)Nc1cccc(C2=NOC3(C2)C[C@@H](C(N)=O)N(C(=O)CC(c2ccccc2)c2ccccc2)C3)c1 (stereo partly specified)	eIF4H FP inh 90, PABP FP inh 52 (no result: NS3 helicase inh, DNA FID counter)
Cc1cc(NCC(=O)Nc2ccc(C)c(S(=O)(=O)N3CCOCC3)c2)ccc1Br	none (no result: eIF4H FP inh, NS3 helicase inh, core dimer inh, PABP FP inh, DNA FID counter)
O=C(N/N=C\c1cn(-c2ccccc2)nc1-c1ccccc1)c1ccc(Br)o1	none
CCCn1c(SCC(=O)NC(=O)NCc2ccco2)n[nH]c1=O	eIF4H FP inh 74, PABP FP inh 36 (no result: PABP1 MLLE inh, core dimer inh)
CCCCc1ccc(-c2csc(/C(C#N)=C/c3ccc(C)o3)n2)cc1	none
CC(NC(=O)Cn1cc([N+](=O)[O-])cn1)c1ccc(C(C)(C)C)cc1 (stereo unspecified)	none (no result: eIF4H FP inh, NS3 helicase inh, PABP FP inh, DNA FID counter)
CC(C)(C)NCC(O)CON=C1c2ccccc2-c2ccccc21 (stereo unspecified)	DNA FID counter 44.9
CCOc1ccc(S(=O)(=O)NC2CCCCCC2)cc1	none
NC(=S)N=Nc1c(O)[nH]c2ccc(F)cc12	PABP1 MLLE inh 47.9
CC(=O)Nc1cccc(/C(C)=N/NC(=O)c2ccc(O)cc2)c1	eIF4H FP inh active
CC(=O)Nc1ccc(S(=O)(=O)N(CC(=O)NCC2CCCO2)Cc2ccccc2Cl)cc1 (stereo unspecified)	none (no result: eIF4H FP inh, NS3 helicase inh, core dimer inh, PABP FP inh, DNA FID counter)
O=C1CC(N2C(=O)/C(=C/C=C/c3ccccc3)SC2=S)C(=O)N1c1ccccc1 (stereo unspecified)	core dimer inh 51
OC(c1ccc(F)cc1)(C1CCCCC1)C(CN1CCOCC1)c1ccccc1 (stereo unspecified)	none
C/C(=N/NC(=O)c1ccc(O)cc1)c1cccc([N+](=O)[O-])c1	none
CCCCN(C(=O)c1ccccc1Cl)C(CC(C)C)c1nc2ccccc2[nH]1 (stereo unspecified)	none (no result: eIF4H FP inh, NS3 helicase inh, core dimer inh, PABP FP inh, DNA FID counter)
S=c1nc2c(n[nH]1)c1ccccc1n2CCc1ccccc1	PABP1 MLLE inh 39
Cc1cc(C(=O)CSc2n[nH]c(N)n2)c(C)n1-c1ccc(F)cc1	eIF4H FP inh 76, PABP FP inh 6.2
CN(C)S(=O)(=O)c1ccc(Cl)c(NC(=O)COC(=O)/C=C/c2ccco2)c1	PABP FP inh 72
CC[C@H](C)/C=C(C)/C=C/C1=CC2=CC(=O)[C@]3(C)OC(=O)[C@@H](C(C)=O)[C@@H]3C2=CO1	eIF4H FP inh inconclusive, core dimer inh 56, PABP FP inh inconclusive
CCC(C)NCCOc1ccc(C(C)(C)c2ccccc2)cc1 (stereo unspecified)	DNA FID counter 39.3
CCc1nnc(SCC(=O)Nc2ccc3ccccc3c2)n1N	none (no result: eIF4H FP inh, NS3 helicase inh, core dimer inh, PABP FP inh, DNA FID counter)
CCOc1ccc(CCNC(=O)C2CCCN(S(=O)(=O)N3CCCCC3)C2)cc1OCC (stereo unspecified)	none (no result: eIF4H FP inh, NS3 helicase inh, core dimer inh, PABP FP inh, DNA FID counter)
O=C(Nc1cccc(Cl)c1N1CCCCC1)c1ccc(N2CCOCC2)c([N+](=O)[O-])c1	eIF4H FP inh active, PABP FP inh 71.3
